Assay results taken from publication PMC4028150 (Chembiochem : a European journal of chemical biology, 2013).
Where a SMILES comes first, the peptide text is derived from it. Where no end group is shown, it is not given here.

T1: TRF1_(TRFH) (residues 58-268) (UniProt P54274 58-268)
T1 sequence (looked up): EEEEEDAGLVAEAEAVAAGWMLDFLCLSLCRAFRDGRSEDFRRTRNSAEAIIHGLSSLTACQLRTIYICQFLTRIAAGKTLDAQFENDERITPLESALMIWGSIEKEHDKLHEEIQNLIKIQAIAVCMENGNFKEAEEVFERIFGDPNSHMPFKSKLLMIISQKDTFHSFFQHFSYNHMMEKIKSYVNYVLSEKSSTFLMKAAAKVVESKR

B1: Control 1 (peptide)
peptide: SMTWRGKPAHMIFGKM-NH2
modifications: also: 7-hydroxycoumarin-3-carboxylic acid label, position not given here
B2: Design 1 (designed binder)
peptide: MPIFWKFHRMSKMGTG-NH2
modifications: also: 7-hydroxycoumarin-3-carboxylic acid label, position not given here
B3: Design 3 (designed binder)
peptide: MPIFWKAHRMSKMGTG-NH2
modifications: also: 7-hydroxycoumarin-3-carboxylic acid label, position not given here
B4: Design 2 (designed binder)
peptide: MPIAWKFHRMSKMGTG-NH2
modifications: also: 7-hydroxycoumarin-3-carboxylic acid label, position not given here
B5: Wild-Type peptide (Fbx4 residues 339-348) (peptide)
peptide: MPCFYLAHEL-NH2
modifications: also: 7-hydroxycoumarin-3-carboxylic acid label, position not given here
B6: Control 2 (peptide)
peptide: KKMDVCGGLSD-NH2
modifications: also: 7-hydroxycoumarin-3-carboxylic acid label, position not given here

Columns and labels:
[1] = molecular target: SCF^Fbx4 (Fbx4-dependent TRF1 ubiquitination) (UniProt P54274); assay: In vitro TRF1 ubiquitination assay; format: biochemical; details: versus wild-type peptide (IC50 = 205.9 µM)
Method in brief: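 TRF1ΔMyb (E. coli; Ni-NTA, tag cleaved, gel filtration, Mono-Q/Mono-S) was prelabelled with GST-cyclin B/Cdk1 in 50 mM Tris pH 8.0, 10 mM MgCl2, 10 mM ATP and 2 µCi [γ-33P]ATP for 1 hr, then kinase-depleted on glutathione resin. It was incubated with E1, UbcH5a, SCFFbx4, ubiquitin, methylated ubiquitin, energy-regenerating system and increasing peptide at 30°C for 2.5 hrs. SDS-PAGE and phosphorimaging followed. IC50 came from loss of polyubiquitination.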

[2] = tested on: SCF^Skp2 (p27 ubiquitination); assay: In vitro p27 ubiquitination assay; format: biochemical; details: E1, hCdc34 (E2), Cks1, p27 phosphorylated by cyclin E-Cdk2, SCF^Skp2; 2 hrs, 30°C; Figure S3
[3] = molecular target: T1, TRF1_(TRFH) (residues 58-268); assay: fluorescence polarisation

Molecule | decrease of IC50 compared to wild-type peptide [1] | effect on the ubiquitination of p27 [2] | Kd [3]
CC[C@H](C)[C@H](NC(=O)[C@@H]1CCCN1C(=O)[C@@H](N)CCSC)C(=O)N[C@@H](Cc1ccccc1)C(=O)N[C@@H](Cc1c[nH]c2ccccc12)C(=O)N[C@@H](CCCCN)C(=O)N[C@@H](Cc1ccccc1)C(=O)N[C@@H](Cc1c[nH]cn1)C(=O)N[C@@H](CCCNC(=N)N)C(=O)N[C@@H](CCSC)C(=O)N[C@@H](CO)C(=O)N[C@@H](CCCCN)C(=O)N[C@@H](CCSC)C(=O)NCC(=O)N[C@H](C(=O)NCC(N)=O)[C@@H](C)O [Design 1] (H-MPIFWKFHRMSKMGTG-NH2) | more than 6 fold | no effect | 
B1 |  |  | > 250 µM
B2 |  |  | 23.3 µM
B3 |  |  | 17.3 µM
B4 |  |  | 47.8 µM
B5 |  |  | 41.8 µM
B6 |  |  | > 10000 µM
